Reference: PMC4066402 (Genes & Development, 2014)
Residue numbers refer to the chain shown, from its start.

How the values were obtained:
Pce1 G276R = biological target: T1, Pce1 G276R (Schizosaccharomyces pombe, UniProt P40997, G276R); assay: Fluorescence polarization binding of Spt5 CTD-; parameters: species or system S. pombe
T1 sequence (P40997 1-402 G276R): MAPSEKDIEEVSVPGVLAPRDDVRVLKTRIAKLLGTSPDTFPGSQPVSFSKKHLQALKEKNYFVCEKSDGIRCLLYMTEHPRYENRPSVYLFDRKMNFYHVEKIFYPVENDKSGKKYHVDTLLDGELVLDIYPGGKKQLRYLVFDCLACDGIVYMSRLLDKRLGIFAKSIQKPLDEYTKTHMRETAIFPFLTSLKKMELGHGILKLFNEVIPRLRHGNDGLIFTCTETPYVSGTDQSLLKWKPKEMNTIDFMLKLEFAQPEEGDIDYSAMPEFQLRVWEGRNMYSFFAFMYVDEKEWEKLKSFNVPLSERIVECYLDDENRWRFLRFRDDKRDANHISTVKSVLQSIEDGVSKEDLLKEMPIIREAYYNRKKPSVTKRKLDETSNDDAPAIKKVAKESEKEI
In short: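 Tag-free Pce1–GMP (His6Smt3 fusion made in E. coli, Ulp1-cleaved, gel-filtered, then guanylylated with 1 mM GTP/5 mM MgCl2 for 30 min on ice) was titrated against BODIPY-FL-N(Cys)-Spt5-(801–898) in 20 mM Tris-HCl, 4 mM DTT. Incubation was 15 min on ice. Read-out was polarization at ex 485/em 538 nm. Kd came from single-site fits, using a receptor-depletion model where half-saturation approached the ligand concentration.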

Pce1 [1] = biological target: T2, Pce1 (Schizosaccharomyces pombe, UniProt P40997); assay: Competition between labeled and unlabeled Spt5 CTD-; assay type: binding, S. pombe; details: 1 μM Pce1 preincubated with untagged Spt5 CTD-(801–898) 15 min on ice, then 0.3 μM BODIPY-FL-Spt5 CTD-(801–898); pH 8.0; three independent experiments ± SEM
T2 sequence (P40997 1-402): T1 sequence (P40997 1-402 G276R) with R276G

Pce1 [2] = details: His tag affinity chromatography assay; ref Pei and Shuman 2002; cited from earlier work
[3] = biological target: T3, BODIPY-FL-N(Cys)-Spt5-(801–898) (S. pombe) (UniProt O13936); assay: fluorescence polarisation
T3 sequence (O13936 801-898, looked up): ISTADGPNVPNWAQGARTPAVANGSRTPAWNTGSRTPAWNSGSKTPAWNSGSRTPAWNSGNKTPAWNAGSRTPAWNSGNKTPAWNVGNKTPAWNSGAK

B1: BODIPY-FL-Spt5 CTD-(801–898): N(Cys)-Spt5-(801–898) labeled with BODIPY-FL at the N terminus via maleimide chemistry (protein, UniProt O13936 801-898, looked up, fragment)
chain: T3 sequence (O13936 801-898, looked up)
modifications: N-terminal Cys, BODIPY-FL label
decrement in binding affinity (Pce1 G276R; Pce1-G276R vs wild-type Pce1): 24 fold
Kd (Pce1 G276R; Pce1 G276R, 300 nM labeled ligand, pH 8.0, 50 mM NaCl, read at 23°C, triplicate): 28.8 ± 4.3 µM

B2: Spt5-(801–898): purified recombinant Spt5-(801–898), composed of 10 nonamer repeats (protein, UniProt O13936 801-898, looked up, fragment)
chain: T3 sequence (O13936 801-898, looked up)
Ki (Pce1 [1]): 0.61 ± 0.2 µM

B3: Spt5 CTD composed of 10 nonamer repeats: Spt5 CTD composed of 10 nonamer repeats (protein, UniProt O13936 801-898, looked up, fragment)
chain: T3 sequence (O13936 801-898, looked up)
Pce1 binding to Spt5 CTD, dependence on number of nonamer repeats (Pce1 [2]): bound well

B4: Schizosaccharomyces pombe RNA guanylyltransferase (GTase) Pce1, wild type, as the covalent Pce1–GMP intermediate (enzyme)
chain: SMAPSEKDIEEVSVPGVLAPRDDVRVLKTRIAKLLGTSPDTFPGSQPVSFSKKHLQALKEKNYFVCEKSDGIRCLLYMTEHPRYENRPSVYLFDRKMNFYHVEKIFYPVENDKSGKKYHVDTLLDGELVLDIYPGGKKQLRYLVFDCLACDGIVYMSRLLDKRLGIFAKSIQKPLDEYTKTHMRETAIFPFLTSLKKMELGHGILKLFNEVIPRLRHGNDGLIFTCTETPYVSGTDQSLLKWKPKEMNTIDFMLKLEFAQPEEGDIDYSAMPEFQLGVWEGRNMYSFFAFMYVDEKEWEKLKSFNVPLSERIVECYLDDENRWRFLRFRDDKRDANHISTVKSVLQSIEDGVSKEDLLKEMPIIREAYYNRKKPSVTKRKLDETSNDDAPAIKKVAKESEKEI
modifications: Lys67 covalently guanylylated (lysyl-Nζ-GMP)
Kd [3]: 1.19 µM

B5: Pce1-G276R (enzyme)
chain: B4 chain with G277R
modifications: guanylylated in vitro (Pce1–GMP)
Kd [3]: 28.8 µM
